Among the data in ChEMBL document CHEMBL1143985, “Aryl azoles with neuroprotective activity--parallel synthesis and attempts at target identification” (2008) are Activity and inhibition values, retold here.

The source made the active and inactive calls. No cut-off for these calls is given here.

The nature of test [1]: Neuroprotective effect against NMDA-induced toxicity in Sprague-Dawley rat mixed cortical neurons assessed as LDH release at 10 uM co-treated with NMDA. Type of test: functional, Cortical neurone. In short, it runs like this: (§1)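 Mixed cortical cultures from E16 Sprague–Dawley rat neocortex, grown in Neurobasal with 5% FBS and used at 12 days in vitro. Compound added 20 min (co-treatment) or 24 h (pre-treatment) before NMDA (60 µM). MK-801 10 µM served as positive control. After 24 h, LDH release was read and normalized to the NMDA-released level. Technical replicates per sample were combined across independent experiments.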

The nature of test [2]: Displacement of [3H]batrachotoxinin from sodium channel site 2 at 10 uM relative to veratridine. For orientation: Loss of bound radioactivity is the signal in a displacement assay; it reports binding, not function.
Test [3] is described as follows: Neuroprotective effect against veratridine-induced toxicity in Sprague-Dawley rat pure cortical neurons assessed as XTT release at 1 uM co-treated with veratridine. Type of test: functional, Cortical neurone. In short, it runs like this: (§2)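 E16 Sprague–Dawley rat cortical cultures, either mixed (Neurobasal with 5% FBS) or pure neuronal (Neurobasal with B27), used at 12 days in vitro. Compound at 1 or 10 µM was added 20 min before veratridine (60 µM). Viability was read 24 h later by LDH release in mixed cultures and XTT in pure cultures, normalized to veratridine. Three experiments, eight replicates each.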
(In general: Tetrazolium assays rely on reduction of a dye to a coloured formazan, in cell work by metabolically active cells.)

Test [4] in a line: Neuroprotective effect against veratridine-induced toxicity in Sprague-Dawley rat pure cortical neurons assessed as XTT release at 10 uM co-treated with veratridine. Format: functional, Cortical neurone. In short, it runs like this: as §2
Test [5] can be described thus: Neuroprotective effect against veratridine-induced toxicity in Sprague-Dawley rat mixed cortical neurons assessed as XTT release at 10 uM pre-treated before veratridine treatment. Type of test: functional, Cortical neurone.
A short description of test [6]: Neuroprotective effect against veratridine-induced toxicity in Sprague-Dawley mixed rat cortical neurons assessed as LDH release at 1 uM co-treated with veratridine. Background: Release of lactate dehydrogenase indicates damage to the cell membrane.
The nature of test [7]: Neuroprotective effect against veratridine-induced toxicity in Sprague-Dawley mixed rat cortical neurons assessed as LDH release at 10 uM co-treated with veratridine.
A short description of test [8]: Neuroprotective effect against NMDA-induced toxicity in Sprague-Dawley rat mixed cortical neurons assessed as LDH release at 1 uM pretreated before NMDA treatment. Format: functional, Cortical neurone. The method, boiled down:
as §1

Test [9] is described as follows: Neuroprotective effect against NMDA-induced toxicity in Sprague-Dawley rat mixed cortical neurons assessed as LDH release at 10 uM pre-treated before NMDA treatment. Format: functional, Cortical neurone. In short, it runs like this:
as §1

Test [10] is described as follows: Neuroprotective effect against NMDA-induced toxicity in Sprague-Dawley rat mixed cortical neurons assessed as LDH release at 1 uM co-treated with NMDA. Type of test: functional, Cortical neurone. In short, it runs like this: as §1
The test system of test [11] is Cortical neurone. As to the kind of experiment: Neuroprotective effect against NMDA-induced toxicity in Sprague-Dawley rat mixed cortical neurons assessed as LDH release at 0.1 uM co-treated with NMDA. Type of test: functional. The method, boiled down: as §1

By inhibition is commonly meant the change of the read-out against control, counted positive when it falls. Low values mean a response near the control, high ones a response far below the control. As to `COc1ccc(-c2cc(-c3ccccc3)n(C)n2)cc1`, in test [1], the Activity is on record as 70.4%. The inhibition in [2] was determined as 8%.

For `Cn1nc(-c2ccc(C(=O)O)cc2)cc1-c1ccc(C(C)(C)C)cc1`, the Activity in test [1] came to 61.1%. In addition, in [2], the result was inactive.

Take `CC(=O)N1N=C(c2ccccc2)CC1c1cccc(Cl)c1` (stereo unspecified): the Activity in test [1] is reported as 86.4%. This compound yielded an inhibition in test [2] of 27%.

As to `Cn1nc(-c2ccc(Cl)cc2)cc1-c1ccccc1`, in test [1], the Activity worked out at 87.3%. In test [2], this compound gave an inhibition of 13%.

In the case of `COc1ccccc1-c1cnn(-c2ccccc2)c1`, in test [1], the Activity came out at 80.3%. Besides, the outcome in test [2] was inactive.

For the compound `O=[N+]([O-])c1ccc(-c2cc(-c3ccccc3)n[nH]2)cc1`, in test [1], the Activity was determined as 89%. Moreover, in test [2], the inhibition came to 14%.

Turning to `Clc1cccc(-c2cc(-c3ccccc3)n[nH]2)c1`, the Activity in [1] came out at 96.4%. Besides, the inhibition in test [2] is 21%.

As to `O=[N+]([O-])c1cccc(-c2cc(-c3ccccc3)n[nH]2)c1`, the Activity in test [1] is on record as 75.6%; in test [3], 80.9%; in test [4], 51.2%; in [5] it was 70%; in [6] it was 77.6%; in test [7], 26.6%. Moreover, the inhibition in test [2] came out at 15%.

Take `Cn1nc(-c2ccccc2)cc1-c1cccc(Cl)c1`: the Activity in [1] turned out to be 65.6%. In [2], this compound yielded an inhibition of 15%.

Take `Cn1nc(-c2ccccc2)cc1-c1cccc([N+](=O)[O-])c1`: in test [1], the Activity worked out at 85.5%. In test [2], this compound yielded an inhibition of 4%.

For `Clc1ccc(-c2cc(-c3ccccc3)n[nH]2)cc1`, the Activity in test [1] is recorded as 66.1%; in test [3], 75%; in test [4] it was 56.5%; in [5], 70%; in test [6], 74.1%; in test [7], 24.2%. Besides, the inhibition in test [2] was 16%.

`COc1ccc(C(=O)O[C@H]2CC[C@@]3(C)[C@@H]4CC[C@H]5[C@]6(O)C[C@H](O)[C@@]7(O)[C@@H](CN8C[C@@H](C)CC[C@H]8[C@@]7(C)O)[C@]6(O)C[C@@]53O[C@]24O)cc1OC`: the inhibition in test [2] was 100%.

Regarding `COc1cccc(-c2cc(-c3ccccc3)nn2C)c1`, in test [1], the Activity turned out to be 78.3%. This compound also registered an inhibition in test [2] of 12%.

Regarding `COc1ccc(-c2cc(-c3ccccc3)n[nH]2)cc1`, the Activity turned out to be 67.2% in test [1]; 91.1% in [8]; 95% in test [9]; 81.7% in test [10]; 70.4% in [3]; 64.9% in test [4]. Also, the Activity in test [5] is listed as 50%; in test [6], 80.9%; in test [7], 49.2%. The inhibition in test [2] worked out at 30%.

In the case of `COc1cccc(C2CC(c3ccccc3)=NN2C(C)=O)c1` (stereo unspecified), the Activity in [1] is recorded as 81%. In test [2], this compound came in with an inhibition of 16%.

`Cn1nc(-c2ccc([N+](=O)[O-])cc2)cc1-c1ccccc1`: the Activity in test [1] came out at 86.3%. The compound further displayed an inhibition in test [2] of 8%.

On to `Cn1nc(-c2ccccc2)cc1-c1c[nH]c2ccccc12`, for which the Activity in test [1] is on record as 76.7%. Further, in test [2], the inhibition is 14%.

For the compound `COc1cccc(-c2cc(-c3ccccc3)n[nH]2)c1`, the Activity in [1] amounted to 76%. In test [2], the inhibition stood at 27%.

As for `Cn1nc(-c2ccccc2)cc1-c1ccc2[nH]ccc2c1`, the Activity is 67.1% in test [1]; 90.2% in test [8]; 86% in test [9]; 80.3% in [10]; 82.7% in test [3]; 56.8% in [4]. Besides, the Activity in [5] is on record as 40%; in test [6], 87.9%; in test [7], 63.2%. Further, the result in [11] was inactive. The compound also showed an inhibition in test [2] of 41%.

For `CC(=O)N1N=C(c2ccc([N+](=O)[O-])cc2)CC1c1ccccc1` (stereo unspecified), the Activity in test [1] amounted to 85.5%. For the same compound, the inhibition in test [2] was 17%.
